Here are results for 7 compounds from ChEMBL document CHEMBL1139862, “Malaria-infected mice are cured by a single dose of novel artemisinin derivatives” (2007).

Common to all, as to format: functional
Assay [1] concerns Mus musculus. In words: Survival of Plasmodium berghei GFP infected mice (Mus musculus) at 30 mg/kg, subcutaneous after single dose. The method in brief:
(§1)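 Single subcutaneous dose given on day 1 after infection; vehicle Tween 80 (70%)/ethanol (30%), then 10× dilution with water. Three animals per dimer group. Read-out is average survival in days after infection. Mice alive at day 30 were sacrificed, and if no parasites were detected they were counted cured. Parasitemia was measured by flow cytometry.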

For assay [2], the system named is Mus musculus. Put plainly: Survival of Plasmodium berghei GFP infected mice (Mus musculus) at 10 mg/kg, subcutaneous after single dose. The method in brief:
as §1

For assay [3], the system named is Mus musculus. Put plainly: Survival of Plasmodium berghei GFP infected mice (Mus musculus) at 3 mg/kg, subcutaneous after single dose. Summed up: as §1
Assay [4] concerns Mus musculus. In words: Survival of Plasmodium berghei GFP infected mice (Mus musculus) at 30 mg/kg, peroral after three doses. The settings on record: route oral. The method in brief: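 Three consecutive daily oral doses starting day 1 after infection; vehicle Tween 80 (70%)/ethanol (30%), then 10× dilution with water. Three animals per dimer group. Read-out is average survival in days after infection. Survivors at day 30 were sacrificed, and if no parasites were detected they were counted cured. Parasitemia was measured by flow cytometry.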

The structures appear in SMILES notation.

For the compound `C[C@H]1[C@@H](CC(CNc2ccccc2)C[C@H]2O[C@@H]3O[C@@]4(C)CC[C@H]5[C@H](C)CC[C@@H]([C@H]2C)[C@@]35OO4)O[C@@H]2O[C@@]3(C)CC[C@H]4[C@H](C)CC[C@@H]1[C@@]24OO3` (some centres not stated), the Survival is above 30 days with Mus musculus [1], 12.3 days with Mus musculus [2] and 8 days in the assay on Mus musculus [3].

`C[C@H]1[C@@H](CC(C[C@H]2O[C@H]3O[C@@]4(C)CC[C@H]5[C@H](C)CC[C@@H]([C@H]2C)[C@@]35OO4)C(=O)NCc2ccccc2)O[C@@H]2O[C@@]3(C)CC[C@H]4[C@H](C)CC[C@@H]1[C@@]24OO3` (some centres not stated): the Survival in the assay with Mus musculus [1] was above 30 days; in the assay on Mus musculus [2] it was 15 days; in the assay with Mus musculus [3] it was 12.3 days; in the assay with Mus musculus [4] it was 12.7 days.

For the compound `C[C@H]1[C@@H](CC(C[C@H]2O[C@H]3O[C@@]4(C)CC[C@H]5[C@H](C)CC[C@@H]([C@H]2C)[C@@]35OO4)C(=O)NNC(=O)c2ccncc2)O[C@@H]2O[C@@]3(C)CC[C@H]4[C@H](C)CC[C@@H]1[C@@]24OO3` (some centres not stated), the Survival was above 30 days in the assay with Mus musculus [1], 10 days in the assay on Mus musculus [2], 9 days with Mus musculus [3] and 7 days in the assay on Mus musculus [4].

For `C[C@H]1[C@H](OC(=O)CCC(=O)O)O[C@@H]2O[C@@]3(C)CC[C@H]4[C@H](C)CC[C@@H]1[C@@]24OO3` [ARTESUNATE], the Survival was 9.1 days with Mus musculus [1], 8.6 days in the assay on Mus musculus [2], 7.3 days with Mus musculus [3] and 7.5 days in the assay on Mus musculus [4].

As for `C[C@H]1[C@@H](CC(C[C@H]2O[C@H]3O[C@@]4(C)CC[C@H]5[C@H](C)CC[C@@H]([C@H]2C)[C@@]35OO4)C(=O)NC(C)(C)C)O[C@@H]2O[C@@]3(C)CC[C@H]4[C@H](C)CC[C@@H]1[C@@]24OO3` (some centres not stated), the Survival in the assay on Mus musculus [1] was above 30 days; with Mus musculus [2] it was 25.3 days; in the assay with Mus musculus [3] it was 14 days; in the assay with Mus musculus [4] it was 14.7 days.

As for `Cc1ccc(COCC(C[C@H]2O[C@@H]3O[C@@]4(C)CC[C@H]5[C@H](C)CC[C@@H]([C@H]2C)[C@@]35OO4)C[C@H]2O[C@@H]3O[C@@]4(C)CC[C@H]5[C@H](C)CC[C@@H]([C@H]2C)[C@@]35OO4)cc1` (some centres not stated), the Survival is 27 days with Mus musculus [1], 10 days with Mus musculus [2], 8 days with Mus musculus [3] and above 30 days in the assay with Mus musculus [4].

`C[C@H]1[C@@H](CC(O)(COCc2ccncc2)C[C@H]2O[C@@H]3O[C@@]4(C)CC[C@H]5[C@H](C)CC[C@@H]([C@H]2C)[C@@]35OO4)O[C@@H]2O[C@@]3(C)CC[C@H]4[C@H](C)CC[C@@H]1[C@@]24OO3` (some centres not stated): the Survival in the assay with Mus musculus [1] is 15 days; in the assay with Mus musculus [2] it was 13.3 days; in the assay on Mus musculus [3] it was 9.7 days; in the assay on Mus musculus [4] it was above 30 days.
